From ChEMBL document CHEMBL1140313, “Potent inhibitors of subgenomic hepatitis C virus RNA replication through optimization of indole-N-acetamide allosteric inhibitors of the viral NS5B polymerase” (J Med Chem, 2005)

Columns and labels:
[1] = system: Huh-7; assay: Effective concentration required to inhibit replication of subgenomic HCV RNA in HUH-7 cells in the presence of 10% fetal calf serum; assay type: functional, cell-based; details: Homo sapiens
In short: (§1)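 Subgenomic HCV replicon in HUH-7 cells, run in medium with 10% fetal calf serum (a modification of Bartenschlager's method). EC50 was determined only for compounds giving >50% inhibition in an initial screen at a fixed 5 μM. Values are the arithmetic mean ± half-range or standard error of at least two independent determinations, or from a single experiment where noted.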

[2] = target: T1, RNA-directed RNA polymerase (Hepacivirus hominis, UniProt O39930); assay: Inhibitory activity against by hepatitis C virus NS5B polymerase
T1 sequence (O39930 whole entry): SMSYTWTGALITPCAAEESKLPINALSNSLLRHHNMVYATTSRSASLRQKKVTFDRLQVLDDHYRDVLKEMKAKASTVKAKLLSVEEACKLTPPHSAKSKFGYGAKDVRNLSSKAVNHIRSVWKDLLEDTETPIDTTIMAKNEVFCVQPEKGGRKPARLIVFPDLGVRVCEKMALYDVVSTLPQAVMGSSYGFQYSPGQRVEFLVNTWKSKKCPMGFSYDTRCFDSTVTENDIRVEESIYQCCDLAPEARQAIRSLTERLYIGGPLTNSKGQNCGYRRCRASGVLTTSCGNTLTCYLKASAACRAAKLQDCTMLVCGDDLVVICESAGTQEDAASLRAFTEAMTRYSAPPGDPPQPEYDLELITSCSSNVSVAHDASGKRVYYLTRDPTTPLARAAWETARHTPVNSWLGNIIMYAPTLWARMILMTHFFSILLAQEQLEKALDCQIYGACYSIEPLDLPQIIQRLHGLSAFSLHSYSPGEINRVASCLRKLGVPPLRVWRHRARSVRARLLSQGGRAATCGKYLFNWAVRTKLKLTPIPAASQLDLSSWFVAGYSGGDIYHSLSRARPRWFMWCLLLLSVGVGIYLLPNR
In short: (§2)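 Purified ΔC55 NS5B polymerase assayed with heterogenic template RNA. IC50 values come from a single experiment or are arithmetic means of multiple experiments, as footnoted; some were measured in duplicate.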

[3] = system: Huh-7; assay: Effective concentration required to inhibit replication of subgenomic HCV RNA in HUH-7 cells; assay type: functional, cell-based; details: Homo sapiens; in short: as §1
[4] = target: T2, pregnane X receptor (PXR, NR1I2) (Homo sapiens, UniProt O75469); assay: Inhibition of pregnane X receptor mediated activation of alkaline phosphatase reporter gene at 10 uM; assay type: functional
T2 sequence (O75469 whole entry): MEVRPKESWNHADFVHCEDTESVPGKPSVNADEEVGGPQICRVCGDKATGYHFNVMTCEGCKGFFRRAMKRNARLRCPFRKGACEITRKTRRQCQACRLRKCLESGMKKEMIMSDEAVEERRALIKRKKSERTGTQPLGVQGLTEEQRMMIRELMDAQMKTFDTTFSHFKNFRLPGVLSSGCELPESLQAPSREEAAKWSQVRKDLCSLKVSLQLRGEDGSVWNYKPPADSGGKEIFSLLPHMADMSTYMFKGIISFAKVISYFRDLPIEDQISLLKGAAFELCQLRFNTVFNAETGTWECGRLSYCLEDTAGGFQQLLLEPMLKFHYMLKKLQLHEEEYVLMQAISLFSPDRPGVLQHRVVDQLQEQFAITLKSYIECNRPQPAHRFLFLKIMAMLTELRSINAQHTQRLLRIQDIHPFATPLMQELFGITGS
In short: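 HepG2 cells were cotransfected with a human PXR expression vector and a secreted alkaline phosphatase (SEAP) reporter driven by a synthetic PXR-responsive element. Cells were incubated 48 h with or without test compound, and SEAP activity was read with a commercial detection kit.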

[5] = Plasma clearance in dog; assay type: ADME, organism-based, Canis lupus familiaris; details: read-out: Clp
In short: (§3)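 Sprague-Dawley rats and male beagle dogs, dosed as trifluoroacetate salts (mg/kg; n = 3, some n = 2). Rat vehicle: iv 20% DMSO/[…] with po PEG-400, or iv 20% DMSO/80% saline with po 50% PEG-400/50% H2O. Dog vehicle: iv 20% DMSO/40% PEG-400/40% H2O, po PEG-400. Plasma levels measured by HPLC–MS/MS; noncompartmental analysis; terminal half-life from iv.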

[6] = Plasma clearance in rat; assay type: ADME, organism-based; details: read-out: Clp; in short: as §3
[7] = Plasma half life following 3 mg/kg iv administration in rat; assay type: ADME, organism-based; parameters: dose 3 mg/kg, route intravenous; in short: as §3
[8] = Oral bioavailability in dog at a dose of 2 mg/kg; assay type: ADME, organism-based, Canis lupus familiaris; details: in vivo; in short: as §3
[9] = Oral bioavailability in rat (dose 3 mg/kg); assay type: ADME, organism-based; details: in vivo; in short: as §3
[10] = Plasma half life following 0.5 mg/kg iv administration in dog
[11] = target: T1, RNA-directed RNA polymerase; assay: Inhibitory activity against hepatitis C virus NS5B polymerase enzyme; Range=6-9 nM; in short: as §2
[12] = system: Huh-7; assay: Effective concentration required to inhibit replication of subgenomic HCV RNA in HUH-7 cells in the presence of 50% normal human serum; assay type: functional, cell-based
In short: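 Subgenomic HCV replicon in HUH-7 cells run under high-serum conditions with 50% normal human serum in place of 10% fetal calf serum. EC50 values are the arithmetic mean ± half-range or standard error of at least two independent determinations.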

| SMILES | EC50 [1] | IC50 [2] | EC50 [3] | further results |
| --- | --- | --- | --- | --- |
| CN(C)C(=O)Cn1c(-c2ccccc2)c(C2CCCCC2)c2ccc(C(=O)O)cc21 | 1500 nM |  |  |  |
| CN(C)C1CCN(C(=O)Cn2c(-c3ccccc3)c(C3CCCCC3)c3ccc(C(=O)O)cc32)C1 (stereo unspecified) |  | 71 nM | 700 nM |  |
| CN1CCCC(CN(C)C(=O)Cn2c(-c3cccc(F)c3)c(C3CCCCC3)c3ccc(C(=O)O)cc32)C1 (stereo unspecified) |  |  |  | inhibition at 10 µM [4]: 72% |
| CN1CCCC(CN(C)C(=O)Cn2c(-c3ccccc3)c(C3CCCC3)c3ccc(C(=O)O)cc32)C1 (stereo unspecified) |  | 47 nM | 400 nM |  |
| CN(C)C1CCN(C(=O)Cn2c(-c3ccccc3)c(C3CCCCC3)c3ccc(C(=O)O)cc32)CC1 | 300 nM | 41 nM |  | inhibition at 10 µM [4]: 14% |
| C=Cc1c(C2CCCCC2)c2ccc(C(=O)O)cc2n1CC(=O)N1CCC(N(C)C)CC1 | 2800 nM | 49 nM |  |  |
| CN1CCCC(CN(C)C(=O)Cn2c(-c3ccccc3)c(C3CCCCC3)c3ccc(C(=O)O)cc32)C1 (stereo unspecified) |  | 18 nM | 300 nM | clearance [5]: 22 mL/min/kg; clearance [6]: 51 mL/min/kg; half-life [7]: 1.5 h; bioavailability [8]: 28%; bioavailability [9]: 1.9%; inhibition at 10 µM [4]: 10%; half-life [10]: 1.2 h |
| CN(C)C1CCN(C(=O)Cn2c(-c3ccccc3)c(C3CCCCC3)c3cc(C(=O)O)ccc32)C1 (stereo unspecified) |  | 244 nM | 5000 nM |  |
| CN1CCN(C(=O)Cn2c(-c3ccccc3)c(C3CCCC3)c3ccc(C(=O)O)cc32)CC1 |  | 68 nM | 800 nM |  |
| CN(C)Cc1cccc(-c2c(C3CCCCC3)c3ccc(C(=O)O)cc3n2CC(=O)N(C)C)c1 | 3300 nM | 147 nM |  |  |
| CN1CCN(C(=O)Cn2c(-c3ccccc3)c(C3CCCCC3)c3ccc(C(=O)O)cc32)CC1 |  | 39 nM | 500 nM |  |
| CCN(CC)C1CCN(C(=O)Cn2c(-c3ccc(OC)cc3)c(C3CCCCC3)c3ccc(C(=O)O)cc32)CC1 | 144 nM |  |  | IC50 [11]: 9 nM; EC50 [12]: 422 nM |
| CN1CCN(C(=O)Cn2c(-c3ccc(Cl)cc3)c(C3CCCCC3)c3ccc(C(=O)O)cc32)CC1 |  | 12 nM | 300 nM |  |
| O=C(O)c1ccc2c(c1)c(C1CCCCC1)c(-c1ccccc1)n2CC(=O)N1CCS(=O)(=O)CC1 |  |  | > 5000 nM |  |
| CN(C)C1CCN(C(=O)Cn2c(-c3ccc(Cl)cc3)c(C3CCCCC3)c3ccc(C(=O)O)cc32)CC1 |  |  |  | inhibition at 10 µM [4]: 15% |
| COc1ccc(-c2c(C3CCCCC3)c3ccc(C(=O)O)cc3n2CC(=O)N2CCC(N(C)C)CC2)cc1 | 158 nM |  |  | IC50 [11]: 9 nM; EC50 [12]: 677 nM |
| CN(C)C(=O)Cn1c(-c2ccoc2)c(C2CCCCC2)c2ccc(C(=O)O)cc21 | 800 nM | 31 nM |  |  |
| CC(C)N(C)C(=O)Cn1c(-c2ccc(Cl)cc2)c(C2CCCCC2)c2ccc(C(=O)O)cc21 |  | 11 nM | 900 nM |  |
| CN(C)C1CCN(C(=O)Cn2c(-c3ccccc3)c(C3CCCC3)c3ccc(C(=O)O)cc32)C1 (stereo unspecified) |  | 78 nM | 1500 nM |  |
| CN(C)C(=O)CN(C)C(=O)Cn1c(-c2ccc(Cl)cc2)c(C2CCCCC2)c2ccc(C(=O)O)cc21 |  | 17 nM | 1100 nM |  |
| CS(=O)(=O)N1CCN(C(=O)Cn2c(-c3ccc(Cl)cc3)c(C3CCCCC3)c3ccc(C(=O)O)cc32)CC1 |  | 7 nM | 500 nM |  |
| CCc1c(C2CCCCC2)c2ccc(C(=O)O)cc2n1CC(=O)N1CCC(N(C)C)CC1 |  | 283 nM |  |  |
| CN(C)C(=O)CN(C)C(=O)Cn1c(-c2ccccc2)c(C2CCCC2)c2ccc(C(=O)O)cc21 |  |  | > 5000 nM |  |
| CC(C)N(C)C(=O)Cn1c(-c2ccccc2)c(C2CCCCC2)c2ccc(C(=O)O)cc21 |  | 62 nM | 1600 nM |  |
| CN1CCN(C(=O)Cn2c(-c3ccccc3)c(C3CCCCC3)c3cc(C(=O)O)ccc32)CC1 |  | 448 nM | 3500 nM |  |
| CN(C)C1CCN(C(=O)Cn2c(C3=CCCCC3)c(C3CCCCC3)c3ccc(C(=O)O)cc32)CC1 | 400 nM | 18 nM |  |  |
| CC(C)N(C)C(=O)Cn1c(-c2ccccc2)c(C2CCCCC2)c2cc(C(=O)O)ccc21 |  |  | > 5000 nM |  |
| CS(=O)(=O)N1CCN(C(=O)Cn2c(-c3ccccc3)c(C3CCCCC3)c3ccc(C(=O)O)cc32)CC1 |  | 19 nM | 900 nM |  |

| SMILES | EC50 [1] | IC50 [2] | EC50 [3] | further results |
| --- | --- | --- | --- | --- |
| O=C(O)c1ccc2c(C3CCCCC3)c(-c3ccoc3)n(CC(=O)N3CCC(N4CCC4)CC3)c2c1 | 199 nM |  |  | IC50 [11]: 9 nM; EC50 [12]: 633 nM |
| O=C(Cn1c(-c2ccc(Cl)cc2)c(C2CCCCC2)c2ccc(C(=O)O)cc21)NCC1CC1 |  | 8 nM | 1400 nM |  |
| CC(C)N(C)Cc1cccc(-c2c(C3CCCCC3)c3ccc(C(=O)O)cc3n2CC(=O)N(C)C)c1 | 1100 nM | 78 nM |  |  |
| O=C(O)c1ccc2c(C3CCCCC3)c(-c3ccc(Cl)cc3)n(CC(=O)N3CCS(=O)(=O)CC3)c2c1 |  | 11 nM | 900 nM |  |
| CN(C)C(=O)Cn1c(-c2cccnc2)c(C2CCCCC2)c2ccc(C(=O)O)cc21 | 13000 nM | 332 nM |  |  |
| CN(C)Cc1ccc(-c2c(C3CCCCC3)c3ccc(C(=O)O)cc3n2CC(=O)N(C)C)cc1 | 17600 nM | 920 nM |  |  |
| O=C(Cn1c(-c2ccccc2)c(C2CCCCC2)c2ccc(C(=O)O)cc21)NCC1CC1 |  | 63 nM | 1300 nM |  |
| CN1CCCC(CN(C)C(=O)Cn2c(-c3ccccc3)c(C3CCCCC3)c3cc(C(=O)O)ccc32)C1 (stereo unspecified) |  |  | > 5000 nM |  |
| CN(C)C1CCN(C(=O)Cn2c(C3CCCCC3)c(C3CCCCC3)c3ccc(C(=O)O)cc32)CC1 | 4000 nM | 72 nM |  |  |
| CN(C)C(=O)Cn1c(-c2cccc(CN3CCCC(F)(F)C3)c2)c(C2CCCCC2)c2ccc(C(=O)O)cc21 | 600 nM | 18 nM |  |  |
| O=C(O)c1ccc2c(C3CCCC3)c(-c3ccccc3)n(CC(=O)N3CCS(=O)(=O)CC3)c2c1 |  |  | > 5000 nM |  |
| CN(C)C(=O)CN(C)C(=O)Cn1c(-c2ccccc2)c(C2CCCCC2)c2ccc(C(=O)O)cc21 |  | 98 nM | 1900 nM |  |
| CN(C)C1CCN(C(=O)Cn2c(-c3cccc(F)c3)c(C3CCCCC3)c3ccc(C(=O)O)cc32)CC1 |  |  |  | inhibition at 10 µM [4]: 10% |
| CCN(CC)CC1CN(C(=O)Cn2c(-c3ccc(OC)cc3)c(C3CCCCC3)c3ccc(C(=O)O)cc32)CCO1 (stereo unspecified) | 152 nM |  |  | IC50 [11]: 9 nM; EC50 [12]: 376 nM |
| CC(C)N(C)C(=O)Cn1c(-c2ccccc2)c(C2CCCC2)c2ccc(C(=O)O)cc21 |  |  | > 5000 nM |  |
| CN(C)C(=O)Cn1c(-c2ccncc2)c(C2CCCCC2)c2ccc(C(=O)O)cc21 | 6700 nM | 134 nM |  |  |
| C#Cc1c(C2CCCCC2)c2ccc(C(=O)O)cc2n1CC(=O)N1CCC(N(C)C)CC1 |  | 228 nM |  |  |
| CN(C)C(=O)CN(C)C(=O)Cn1c(-c2ccccc2)c(C2CCCCC2)c2cc(C(=O)O)ccc21 |  |  | > 5000 nM |  |
| O=C(O)c1ccc2c(C3CCCCC3)c(-c3ccccc3)n(CC(=O)N3CCS(=O)(=O)CC3)c2c1 |  | 43 nM | 1600 nM |  |
| CN1CCCC(CN(C)C(=O)Cn2c(-c3ccc(Cl)cc3)c(C3CCCCC3)c3ccc(C(=O)O)cc32)C1 (stereo unspecified) |  | 12 nM | 300 nM | inhibition at 10 µM [4]: 92% |
| O=C(Cn1c(-c2ccccc2)c(C2CCCCC2)c2cc(C(=O)O)ccc21)NCC1CC1 |  |  | > 5000 nM |  |
| CN(C)Cc1cc(-c2c(C3CCCCC3)c3ccc(C(=O)O)cc3n2CC(=O)N(C)C)ccc1Cl | 2700 nM | 78 nM |  |  |
| CS(=O)(=O)N1CCN(C(=O)Cn2c(-c3ccccc3)c(C3CCCC3)c3ccc(C(=O)O)cc32)CC1 |  |  | > 5000 nM |  |
| CS(=O)(=O)N1CCN(C(=O)Cn2c(-c3ccccc3)c(C3CCCCC3)c3cc(C(=O)O)ccc32)CC1 |  |  | > 5000 nM |  |
| O=C(Cn1c(-c2ccccc2)c(C2CCCC2)c2ccc(C(=O)O)cc21)NCC1CC1 |  |  | > 5000 nM |  |
| COc1ccc(-c2c(C3CCCCC3)c3ccc(C(=O)O)cc3n2CC(=O)N(C)C)cn1 | 1800 nM | 69 nM |  |  |
| CN(C)C1CCN(C(=O)Cn2c(-c3ccc(Cl)cc3)c(C3CCCCC3)c3ccc(C(=O)O)cc32)C1 (stereo unspecified) |  | 13 nM | 200 nM |  |
